Data from ChEMBL document CHEMBL2331187, “Efficient synthesis of 3H,3'H-spiro[benzofuran-2,1'-isobenzofuran]-3,3'-dione as novel skeletons specifically for influenza virus type B inhibition” (Eur J Med Chem, 2013).

Assays:
Influenza B virus [1] = assay: Antiviral activity against Influenza B virus (B/Brisbane/60/2008) infected in MDCK cells assessed as inhibition of virus-induced cytopathogenicity at 1 hr post-infection measured after 3 days by fluorescein-diacetate based fluorimetric analysis; type: functional, cell-based; settings: B/Brisbane/60/2008, MDCK
Outline: (§1)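 Confluent MDCK monolayers were mock-infected or infected with about 50-100 PFU of influenza virus per well. At read-out the medium was removed and cells were stained with fluorescein diacetate in PBS for 20 min at 35 °C. Fluorescence was read at ex 485/em 538 nm. CC50 and EC50 were derived from the fluorescence, and the selectivity index was taken as CC50/EC50.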

Influenza B virus [2] = assay: Antiviral activity against Influenza B virus (B/Lee/40) infected in MDCK cells assessed as inhibition of virus-induced cytopathogenicity at 1 hr post-infection measured after 3 days by fluorescein-diacetate based fluorimetric analysis; type: functional, organism-based; settings: B/Lee/1940, MDCK; outline: as §1
Influenza B virus [3] = assay: Antiviral activity against Influenza B virus (B/Taiwan/2/62) infected in MDCK cells assessed as inhibition of virus-induced cytopathogenicity at 1 hr post-infection measured after 3 days by fluorescein-diacetate based fluorimetric analysis; type: functional, organism-based; outline: as §1
[4] = Cytotoxicity against MDCK cells after 3 days by fluorescein diacetate-based fluorimetric analysis; type: cell-based, Canis lupus familiaris; settings: dog; outline: as §1
Influenza B virus [5] = assay: Antiviral activity against Influenza B virus (B/Panama/45/1990) infected in MDCK cells assessed as inhibition of virus-induced cytopathogenicity at 1 hr post-infection measured after 3 days by fluorescein-diacetate based fluorimetric analysis; type: functional, cell-based; settings: B/Panama/45/1990, MDCK; outline: as §1
Influenza A virus = assay: Antiviral activity against Influenza A virus (A/Taiwan/1/1986(H1N1)) infected in MDCK cells assessed as inhibition of virus-induced cytopathogenicity at 1 hr post-infection measured after 3 days by fluorescein-diacetate based fluorimetric analysis; type: functional, organism-based; outline: as §1
[6] = Selectivity ratio of CC50 for MDCK cells to EC50 for Influenza B virus (B/Panama/45/1990); type: ADME, cell-based; settings: dog, read-out: Ratio CC50/EC50; outline: as §1
Human alphaherpesvirus 1 = assay: Antiviral activity against Herpes simplex virus 1 F infected in Vero cells assessed as inhibition of virus-induced cytopathogenicity by MTT assay; type: functional, organism-based; settings: Human alphaherpesvirus 1, strain F
Outline: (§2)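 MTT-based CPE assay in Vero cells with HSV-1 strain F or HSV-2 strain MS. CC50 is the concentration that reduces viability of uninfected Vero cells by 50%. EC50 is the concentration that improves viability of HSV-infected cells by 50%.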

[7] = Cytotoxicity against african green monkey Vero cells by MTT assay; type: cell-based; settings: chlorocebus sabaeus; outline: as §2
Human alphaherpesvirus 2 = assay: Antiviral activity against Herpes simplex virus 2 MS infected in Vero cells assessed as inhibition of virus-induced cytopathogenicity by MTT assay; type: functional, organism-based; settings: Human alphaherpesvirus 2, MS; outline: as §2
[8] = test system: Human immunodeficiency virus 2; assay: Antiviral activity against Human immunodeficiency virus 2 ROD infected in MT4 cells assessed as inhibition of virus-induced cytopathogenicity by MTT assay; type: functional, organism-based; settings: Human immunodeficiency virus 2, ISOLATE ROD
Outline: (§3)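 MTT-based CPE assay in MT4 cells. CC50 is the concentration that reduces viability of uninfected MT4 cells by 50%. EC50 is the concentration that improves viability of HIV-infected cells by 50%.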

[9] = Cytotoxicity against human MT4 cells by MTT assay; type: cell-based; outline: as §3
[10] = test system: Human immunodeficiency virus 1; assay: Antiviral activity against Human immunodeficiency virus 1 3B infected in MT4 cells assessed as inhibition of virus-induced cytopathogenicity by MTT assay; type: functional, organism-based; outline: as §3

| Compound | EC50 (Influenza B virus [1]) | EC50 (Influenza B virus [2]) | EC50 (Influenza B virus [3]) | CC50 at 72 h [4] | EC50 (Influenza B virus [5]) | EC50 (Influenza A virus) | selectivity ratio [6] | EC50 (Human alphaherpesvirus 1) | CC50 [7] | EC50 (Human alphaherpesvirus 2) | EC50 [8] | CC50 [9] | EC50 [10] |
| --- | --- | --- | --- | --- | --- | --- | --- | --- | --- | --- | --- | --- | --- |
| O=C1OC2(Oc3c(cccc3-c3ccccc3)C2=O)c2ccccc21 (stereo unspecified) | 11.2 µM | 12.2 µM | 8.3 µM | 29.2 µM | 4.3 µM | 12.9 µM | < 5 |  |  |  |  |  |  |
| O=C1OC2(Oc3ccc(-c4ccccc4)cc3C2=O)c2ccccc21 (stereo unspecified) | 12.1 µM | 14.1 µM | 10.8 µM | 30.3 µM | 6.6 µM | > 30.3 µM | < 5 |  |  |  |  |  |  |
| O=C1OC2(Oc3c(Cl)cccc3C2=O)c2ccccc21 (stereo unspecified) | 96.3 µM | 227 µM | 61.4 µM | > 500 µM | 21.7 µM | 174 µM |  |  |  |  |  |  |  |
| O=C1OC2(Oc3ccc(Cl)cc3C2=O)c2ccccc21 (stereo unspecified) | 28.6 µM | 38.8 µM | 21.7 µM | 153 µM | 7.8 µM | 25.2 µM |  |  |  |  |  |  |  |
| CCc1ccc2c(c1)OC1(OC(=O)c3ccccc31)C2=O (stereo unspecified) | 32.2 µM | 34.4 µM | 12.1 µM | 103 µM | 11.2 µM | 34.6 µM |  |  |  |  |  |  |  |
| CCc1ccc2c(c1)C(=O)C1(OC(=O)c3ccccc31)O2 (stereo unspecified) | 25.4 µM | 31.2 µM | 9.3 µM | 112 µM | 7.5 µM | 28.1 µM |  |  |  |  |  |  |  |
| CCCc1ccc2c(c1)C(=O)C1(OC(=O)c3ccccc31)O2 (stereo unspecified) | 27.6 µM | 33.7 µM | 25 µM | 100 µM | 9.8 µM | 30.8 µM |  |  |  |  |  |  |  |
| Cc1ccc2c(c1C)OC1(OC(=O)c3ccccc31)C2=O (stereo unspecified) | 23.5 µM | 32 µM | 28.9 µM | 370 µM | 9.9 µM | 7.1 µM |  |  |  |  |  |  |  |
| Cc1cc(C)c2c(c1)OC1(OC(=O)c3ccccc31)C2=O (stereo unspecified) | > 500 µM | > 500 µM | > 500 µM | > 500 µM | > 500 µM | 11.4 µM |  |  |  |  |  |  |  |
| Cc1ccc(C)c2c1OC1(OC(=O)c3ccccc31)C2=O (stereo unspecified) | 42.7 µM | > 187 µM | 66.6 µM | 187 µM | > 187 µM | > 187 µM |  |  |  |  |  |  |  |
| O=C1OC2(Oc3cc4c(cc3C2=O)CCC4)c2ccccc21 (stereo unspecified) | 4.8 µM | 10.6 µM | 5.7 µM | 80.4 µM | 2.1 µM | 9.8 µM |  |  |  |  |  |  |  |
| Cc1cc2c(c(C)c1C)C(=O)C1(OC(=O)c3ccccc31)O2 (stereo unspecified) | 103 µM | 254 µM | 23.2 µM | > 500 µM | 11 µM | > 500 µM |  |  |  |  |  |  |  |
| COc1cccc2c1OC1(OC(=O)c3ccccc31)C2=O (stereo unspecified) | 81.1 µM | 58.2 µM | 42.3 µM | 253 µM | 23.6 µM | 126 µM |  |  |  |  |  |  |  |
| Nc1nc2c(ncn2COCCO)c(=O)[nH]1 [ACYCLOVIR] |  |  |  |  |  |  |  | 1.7 µM | > 50 µM | 58.6 µM |  |  |  |
| NC12CC3CC(CC(C3)C1)C2 [AMANTADINE] | > 100 µM | > 100 µM | > 100 µM | > 100 µM | > 100 µM | 0.6 µM |  |  |  |  |  |  |  |
| O=c1[nH]cnc2c1ncn2[C@H]1CC[C@@H](CO)O1 [DIDANOSINE] |  |  |  |  |  |  |  |  |  |  | 34.7 µM | > 500 µM | 7.8 µM |
| NC(=O)c1nc(F)cnc1O [FAVIPIRAVIR] | 1.32 µM | 1.93 µM | 2.84 µM | > 100 µM | 1.94 µM | 6.95 µM |  |  |  |  |  |  |  |
| Nc1ccn([C@H]2CC[C@@H](CO)O2)c(=O)n1 [ZALCITABINE] |  |  |  |  |  |  |  |  |  |  | 0.4 µM | 75.2 µM | 0.4 µM |
